From PubChem BioAssay
Hits are enriched below; roughly 1.9% of the tested compounds scored in any of these assays.
RanGTP-Imp inh = disruptors of Ran-importin-beta complex formation – biochemical, FRET, CFP-Ran, YFP-importin-beta, homogeneous, primary screen; cell-free CFP-Ran/YFP-importin-beta FRET ratio; inhibition, % (concentration not given with the values); 300,000 tested, 1.1% active;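 active = more than half of the replicate wells show a fall in the fluorescence ratio signal beyond about 16%, limit read from the data, passing the limit was not always enough; inconclusive = exactly half of the replicate wells pass the set limit; inactive = fewer than half of replicates pass the limit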
TbHK1 inh = blocks Trypanosoma brucei hexokinase 1 activity; recombinant TbHK1, G6PDH-coupled NADH A340; inhibition, % at 10 µM; 220,000 tested, 0.11% active;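 active = inhibition of 50% or more in the single-dose primary screen; inactive = inhibition below 50%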
Runt-SMMHC FRET = inhibitors of human RUNX1 Runt domain binding to CBFb-SMMHC; Cerulean-Runt/Venus-CBFb-SMMHC FRET ratio 530/480, 1 h; inhibition, % at 20 µM; AID 1434; 220,000 tested, 0.74% active; Q01196+Q13951;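 active = mean inhibition across duplicate retests at 20 µM reaching about 50%, limit read from the data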;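 also: inhibitors lower the FRET ratio by blocking Runt binding to CBFb-SMMHC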
Hck Nef HTS = inhibitors of human Hck kinase activated by Nef. P08631. Recombinant Hck-YEEI plus Nef, Z-Lyte FRET kinase assay. inhibition, % at 20 µM. 220,000 tested, 0.68% active;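 active = Hck-Nef kinase inhibition above about 50%, limit read from the data; inactive = inhibition below that limit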
Target sequence (P08631 whole entry, looked up): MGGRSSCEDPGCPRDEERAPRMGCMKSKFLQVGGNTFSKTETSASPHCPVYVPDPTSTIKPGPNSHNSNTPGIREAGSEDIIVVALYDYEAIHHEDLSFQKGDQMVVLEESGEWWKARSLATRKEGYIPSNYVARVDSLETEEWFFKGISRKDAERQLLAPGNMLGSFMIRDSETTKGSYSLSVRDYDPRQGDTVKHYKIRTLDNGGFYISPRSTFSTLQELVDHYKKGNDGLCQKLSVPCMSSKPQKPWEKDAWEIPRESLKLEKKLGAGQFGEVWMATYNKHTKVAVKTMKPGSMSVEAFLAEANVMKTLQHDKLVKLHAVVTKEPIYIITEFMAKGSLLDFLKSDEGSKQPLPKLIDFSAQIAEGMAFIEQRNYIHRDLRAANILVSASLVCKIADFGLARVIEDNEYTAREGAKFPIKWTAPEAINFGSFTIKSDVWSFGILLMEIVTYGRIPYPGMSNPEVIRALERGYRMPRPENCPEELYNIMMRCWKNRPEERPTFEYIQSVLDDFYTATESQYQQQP
Runt-CBFb FRET = Runt domain-CBFb interaction inhibition; Q01196+Q13951; Cerulean-Runt/Venus-CBFb FRET ratio 530/480, 1 h; inhibition, % at 20 µM; 220,000 tested, 0.46% active; AID 1496;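 active = inhibition over about 50% at 20 µM in the single-dose screen, limit read from the data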
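Assay system: Cerulean-Runt domain fusion protein, energy donor; Signal: fluorescence energy transfer, 422 nm excitation, 530/480 nm emission; Timing: 1 h compound exposure, room temperature; Control set: unlabeled CBFb; Medium: Tris buffer pH 7.5 with salts and BSA; Compound: single test concentration of 20 µM, 1% DMSO final; Probe or stimulus: Venus-CBFb 100 nM.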
Hits are given with their value; i = inactive; ? = inconclusive; nt = no result given.

SMILES | RanGTP-Imp inh | TbHK1 inh | Runt-SMMHC FRET | Hck Nef HTS | Runt-CBFb FRET
O=C(CN1C(=O)CSc2ccc(S(=O)(=O)N3CCOCC3)cc21)N1CCCCC1 | 62.1 | nt | nt | nt | nt
O=C(COc1ccc(Cl)cc1Br)Nc1ccncc1 | i | nt | nt | nt | nt
Cc1cc(N2CCOCC2)n2nc(C)c(-c3ccccc3)c2n1 | nt | i | i | i | 86
COc1cc(/C=N/N2CCN(C3c4ccccc4-c4ccccc43)CC2)cc(OC)c1O | i | i | 55.6 | i | i
C=CCNC(=O)c1cccc(Br)c1 | 24 | i | i | i | i
O=C1C=C(NNC(=O)c2ccccc2Br)CCC1 | i | i | i | i | i
COc1ccc(C#Cc2ccc3c(c2)c(=O)c2ccccc2n3C)cc1 | 84 | nt | nt | nt | nt
O=C(CSc1nc(=O)n2ccccc2n1)NCc1ccccc1 | i | nt | nt | nt | nt
CCOc1ccc(C2C(C(=O)C3CC3)N3C=C(C#N)C=CC3C2(C#N)C#N)cc1 (centres undefined) | 30 | i | i | i | i
O=c1[nH]cc(NCCc2ccccc2)c(=O)[nH]1 | 43 | i | i | i | i
COc1ccc(C(=O)/C=C/Nc2ccc(S(=O)(=O)Nc3nc(C)cc(C)n3)cc2)c(OC)c1 | i | i | 81 | i | i
CCc1ccc(-c2cc(C)no2)cc1S(=O)(=O)NCCc1ccc(OC)c(OC)c1 | i | nt | nt | nt | nt
COc1cccc(OCC(=O)N(C)Cc2nc(-c3cccc(C)c3)no2)c1 | i | nt | nt | nt | nt
COc1ccc(C(=O)NCCNc2nc3ccc(C)cc3cc2C#N)cc1OC | 77.1 | nt | nt | nt | nt
CC(C)OCCCNC(=O)C(Cc1ccccc1)NS(=O)(=O)c1ccc2c(c1)CCC(=O)N2 (centres undefined) | i | nt | nt | nt | nt
O=S(=O)(Nc1c(S(=O)(=O)c2ccccc2)c2nc3ccccc3nc2n1C1CCCCC1)c1ccccc1 | i | i | i | 53 | i
CCCn1nc(NC(=O)CC)c2cc3cccc(C)c3nc21 | 55.1 | nt | nt | nt | nt
CC(=O)/C(C#N)=C1\NC(=O)C(Cc2ccccc2C)S1 (centres undefined) | i | i | i | i | i
O=C(CNS(=O)(=O)c1ccccc1)NCC(=O)OCc1ccc(C(=O)c2ccccc2)cc1 | i | i | i | i | i
CCOC(=O)c1c(N)n(CC(C)NC(=O)C2CC2)c2nc3ccccc3nc12 (centres undefined) | nt | i | 163 | i | 74
Nc1ccc(-n2c(N)c(C(=O)NCc3ccc4c(c3)OCO4)c3nc4ccccc4nc32)cc1 | i | i | nt | i | nt
Clc1cnc(N/N=C/c2cccs2)c(Cl)c1 | i | i | i | i | i
CCCCc1cc(=O)oc2c(CN(C)C)c(O)ccc12 | i | i | 107 | 83 | i
CCSc1nnc2ccc(-c3ccc(C)cc3)nn12 | i | nt | nt | nt | nt
COc1nc(C)cc(C)c1S(=O)(=O)c1ccccc1C | i | nt | nt | nt | nt
SMILES | RanGTP-Imp inh | TbHK1 inh | Runt-SMMHC FRET | Hck Nef HTS | Runt-CBFb FRET
Cc1ccc(C)c(N2C(=O)C3C4C=CC(CC4)C3C2=O)c1 (centres undefined) | i | nt | nt | nt | nt
CCCCOc1ccc(Cc2c(O)nc(SC)[nH]c2=O)cc1 | i | nt | nt | nt | nt
Cc1ccc(S(=O)(=O)N(CC(=O)Nc2cccc(C(F)(F)F)c2)C(=O)N2CCN(C)CC2)cc1 | i | nt | nt | nt | nt
c1ccc(Cn2c(-c3cccs3)nc3nc4ccccc4nc32)cc1 | ? | i | 65 | i | i
CCC(=O)Nc1sc2c(c1C(=O)OC)CCN(Cc1ccccc1)C2 | 92 | nt | nt | nt | nt
COCc1cc(CNC(=O)C2CCC(=O)N(Cc3ccccc3OC)C2)[nH]n1 (centres undefined) | i | nt | nt | nt | nt
Cc1ccc2nc3c(cc(C#N)c(=O)n3CCN3CCOCC3)c(=O)n2c1 | nt | nt | 63 | nt | 146
NC(=O)c1ccc(NC(=O)CN2C(=O)NC(c3ccccc3)(c3ccccc3)C2=O)cc1 | i | nt | nt | nt | nt
CCN(C(=O)c1cc2c(=O)n3cccc(C)c3nc2n1CCCOC)C1CCCCC1 | i | nt | nt | nt | nt
Fc1ccc(CSc2nc3ncccc3[nH]2)cc1 | ? | i | i | i | 102
Cc1ccc(C2=C/C(=C/c3cccnc3)C(=O)O2)c(C)c1 | 33.8 | i | i | i | i
CCCc1cc(=O)oc2cc(OCC(=O)N(C)C)c(Cl)cc12 | i | i | i | i | i
O=C(COC(=O)c1ccccc1SCC(=O)NC1CCS(=O)(=O)C1)NC1CCS(=O)(=O)C1 (centres undefined) | i | i | i | i | i
COc1cc(C(=O)NCCCNC(=O)c2cc(OC)c(OC)c(OC)c2)cc(OC)c1OC | i | nt | nt | nt | nt
Cc1ccc(C(=O)O)cc1-c1ccc(/C=C2\SC(=O)N(CC(=O)Nc3ccccc3)C2=O)o1 | 24 | i | i | i | i
COc1ccc(C2C3=C(CC(C)(C)CC3=O)N(C)C3=C2C(=O)CC(C)(C)C3)cc1OC | i | nt | nt | nt | nt
COC(=O)CSc1nc(N2CCOCC2)c2c(c1C#N)CC(C)(C)N(C)C2 | 18 | i | 56 | i | i
Cc1ccc(NC(=O)CSc2ncc3ccccn23)cc1C | i | i | i | i | i
COc1ccc(-c2csc(NC(=S)NC(=O)/C=C/c3ccco3)n2)cc1OC | i | i | i | i | i
Cc1cc(/C=C2\SC(=S)N(C)C2=O)c(C)n1-c1ccccc1O | 44 | nt | nt | nt | nt
O=[N+]([O-])c1cc(-c2ncccn2)cs1 | i | i | i | i | i
CCN1CC=C2C(C1)C(c1ccc(Cl)s1)C(C#N)=C(N)C2(C#N)C#N (centres undefined) | 50 | i | 82 | i | i
Cc1ccc(S(=O)(=O)/C(C#N)=C/c2c(N3CCN(C)CC3)nc3ccccn3c2=O)cc1 | 65.5 | i | i | i | i
CC(=O)N1CCN(c2nc(-c3ccco3)c3c(c2C#N)CC(C)(C)SC3)CC1 | 16 | i | i | i | i
Cn1nccc1C(=O)N1CCN(S(=O)(=O)c2ccc(Br)s2)CC1 | i | nt | nt | nt | nt
SMILES | RanGTP-Imp inh | TbHK1 inh | Runt-SMMHC FRET | Hck Nef HTS | Runt-CBFb FRET
CC1(C)CC(=O)C=C(Nc2ccc3c(c2)OCCO3)C1 | 26 | i | i | i | i
O=C(O)C1=C[C@H](c2ccc(F)cc2)C[C@H](OCCCCO)O1 | i | i | i | i | i
COc1cccc(C2C3CN(C)CC=C3C(C#N)=C(N)C2(C#N)C#N)c1OC (centres undefined) | 39 | i | 62 | i | 74
CCOc1ccc2nc(SCC(=O)NCC3CCCO3)c(C#N)cc2c1 (centres undefined) | i | nt | nt | nt | nt
Nc1nccnc1C(=O)OCC(=O)NCCc1ccc(S(N)(=O)=O)cc1 | i | nt | nt | nt | nt
Cc1ccc2sc(NC(=O)CSc3nc(C)cc(C)c3C#N)nc2c1 | i | i | 56 | i | i
